Active and inactive are the calls of the source. No cut-off for these calls is given here.
Assays:
Human gammaherpesvirus 8 [1] = assay: Cytotoxicity against Kaposi's sarcoma-associated herpesvirus infected BC3 cells after 120 hrs by MTT assay; type: functional, organism-based; settings: Human gammaherpesvirus 8, BC-3, 120 h
In short: (§1)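 KSHV-positive PEL lines (BC2, BC3) and herpesvirus-negative B-lymphoma DG75 exposed to varying nucleoside concentrations for 120 h, then cell viability assay; OD 560 nm, untreated cells of each line set as 100%. Six replicate wells per experiment; IC50 as mean ± SD of three separate experiments.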

[2] = Cytotoxicity against DG75 cells after 120 hrs by MTT assay; type: cell-based; settings: Homo sapiens, DG-75, 120 h; in short: as §1
Human gammaherpesvirus 8 [3] = assay: Cytotoxicity against Kaposi's sarcoma-associated herpesvirus infected BC2 cells after 120 hrs by MTT assay; type: functional, organism-based; settings: Human gammaherpesvirus 8, BC-2, 120 h; in short: as §1
Human gammaherpesvirus 8 [4] = assay: Cytotoxicity against Kaposi's sarcoma-associated herpesvirus infected BC3 cells in presence of 50 uM adenosine after 72 hrs; type: functional, organism-based; settings: BC-3
In short: (§2)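 BC3 cells seeded at 10⁴ cells/mL, given graded compound concentrations plus one common nucleoside (final 50 µM) added simultaneously, in triplicate; 3 days (72 h) at 37 °C, humidified 5% CO₂; growth inhibition read by MTT assay.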

Human gammaherpesvirus 8 [5] = assay: Cytotoxicity against Kaposi's sarcoma-associated herpesvirus infected BC3 cells in presence of 50 uM thymidine after 72 hrs; type: functional, organism-based; settings: BC-3; in short: as §2
BC-3 = assay: Inhibition of RNA synthesis in KSHV infected BC3 cells assessed as [3H]guanosine incorporation after 1 hr; type: functional, Homo sapiens
In short: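 BC3 cells (2.5 × 10⁵ cells/mL) cultured 24 h, then compound added for 1 h; before harvest, 30 min pulse label with [³H]thymidine for DNA or tritiated ribonucleoside for RNA (guanosine in text, uridine in legend); synthesis measured as radiolabel incorporation.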

SMILES | IC50 (Human gammaherpesvirus 8 [1]) | IC50 [2] | IC50 (Human gammaherpesvirus 8 [3]) | Activity (Human gammaherpesvirus 8 [4]) | Activity (Human gammaherpesvirus 8 [5]) | Inhibition (BC-3)
N#C[C@H]1[C@H](O)[C@@H](CO)O[C@H]1n1cnc2c(N)ncnc21 | > 15 µM | > 15 µM | > 15 µM |  |  | 
N#C[C@H]1[C@H](O)[C@@H](CO)O[C@H]1n1cnc2c(Cl)nc(N)nc21 | 1.48 µM | > 15 µM | 1.73 µM |  |  | 
Nc1nc2c(ncn2COCCO)c(=O)[nH]1 [ACYCLOVIR] | > 100 µM | > 100 µM | > 100 µM |  |  | 
N#C[C@H]1[C@H](O)[C@@H](CO)O[C@H]1n1cnc2c(O)nc(N)nc21 | 1.14 µM | > 15 µM | 7.61 µM | inactive | inactive | 80%
N#C[C@H]1[C@H](O)[C@@H](CO)O[C@H]1n1cnc2c(N)nc(N)nc21 | 0.47 µM | > 15 µM | 1.56 µM |  |  | 
Nc1nc2c(ncn2COC(CO)CO)c(=O)[nH]1 [GANCICLOVIR] | 70 µM | > 100 µM | 81 µM |  |  | 
N#C[C@H]1[C@H](O)[C@@H](CO)O[C@H]1n1ccc(N)nc1=O [TAS-109] | 0.23 µM | 0.21 µM | 0.13 µM |  |  | 
O=c1[nH]c(=O)n([C@H]2C[C@H](O)[C@@H](CO)O2)cc1/C=C/Br [BRIVUDINE] | > 15 µM | > 15 µM | > 15 µM |  |  | 
N#C[C@@H]1[C@H](O)[C@@H](CO)O[C@H]1n1cnc2c(=O)[nH]c(N)nc21 | 1.73 µM | > 15 µM | 2.61 µM |  |  | 
N#C[C@H]1[C@H](O)[C@@H](CO)O[C@H]1n1cnc2cnc(N)nc21 | > 15 µM | > 15 µM | > 15 µM |  |  | 
COc1nc(N)nc2c1ncn2[C@@H]1O[C@H](CO)[C@@H](O)[C@@H]1C#N | 0.79 µM | > 15 µM | 1.51 µM |  |  | 

Reference: ChEMBL document CHEMBL1147135, “9-(2-C-Cyano-2-deoxy-beta-D-arabino-pentofuranosyl)guanine, a potential antitumor agent against B-lymphoma infected with Kaposi's sarcoma-associated herpesvirus” (J Med Chem, 2007)
